Source: PubChem BioAssay (Sanford-Burnham Center for Chemical Genomics)
LMPTP block: LMPTP phosphatase inhibitors, primary screen, biochemical, fluorescence intensity, uHTS | 360,000 tested, 0.22% active | inhibition, % at 20 µM | recombinant LMPTP-A, OMFP fluorogenic substrate;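 active = compounds that cut the enzyme signal by at least half of the control window in the single-dose screen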;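 note: plate controls were DMSO wells with enzyme plus substrate for no effect and substrate without enzyme for full effect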
Target sequence (P24666 whole entry, looked up): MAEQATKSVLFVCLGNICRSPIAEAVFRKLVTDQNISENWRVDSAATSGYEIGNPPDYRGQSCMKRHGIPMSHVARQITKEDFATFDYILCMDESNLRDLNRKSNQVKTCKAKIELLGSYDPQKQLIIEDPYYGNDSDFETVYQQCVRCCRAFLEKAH
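Test system: LMPTP-A phosphatase enzyme; input: 0.625 nM LMPTP-A final; reagent: OMFP substrate, 400 µM final; compound dosing: 20 µM single dose, 3% DMSO; incubation: 50 min dark incubation at room temperature; measured by: endpoint fluorescence intensity from OMFP dephosphorylation; measure: % inhibition relative to no-enzyme and uninhibited control wells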
STEP inh: STEP phosphatase inhibitors, primary screen, biochemical, fluorescence intensity, uHTS; inhibition, % at 20 µM; recombinant STEP, OMFP fluorogenic substrate; 360,000 tested, 0.25% active;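 active = inhibition at 20 µM, scaled per plate between control wells, above about 37%, limit read from the data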;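 note: 0% = DMSO with enzyme and substrate and 100% = substrate only without enzyme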
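System: isolated STEP enzyme; schedule: 20 min enzyme reaction at room temperature, protected from light; medium: Bis-Tris buffer pH 6.0, 2.5 mM DTT, 0.005% Tween 20; signal: fluorescence, 480/540 nm; dosing: single compound dose of 20 µM, 1% DMSO final; also added: OMFP substrate, 25 µM final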
DNMT1 inh: human DNMT1 methyltransferase inhibitors, primary screen, biochemical, molecular beacon, fluorescence, HinP1I cleavage, uHTS. inhibition (reported as % activation of signal), % at 10 µM. 360,000 tested, 0.83% active. DNA (cytosine-5)-methyltransferase 1 (Homo sapiens), P26358; in the data active = inhibition above about 50%
Rpn11 block: Rpn11 (PSMD14) deubiquitinase inhibitors, primary screen, biochemical, fluorescence polarization, uHTS. 26S proteasome non-ATPase regulatory subunit 14 (Homo sapiens), O00487. human 26S proteasome, Ub4-pepOG fluorescence polarization; 20S core pre-blocked with epoxomicin. inhibition, % at 20 µM. 360,000 tested, 0.59% active. AID 588493, 2011;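 active = inhibition at 20 µM, scaled to each plate's controls, above about 33%, limit read from the data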
Scp1 inh: Scp-1 phosphatase inhibitors, primary screen, biochemical, colorimetric, uHTS; Carboxy-terminal domain RNA polymerase II polypeptide A small phosphatase 1 (Homo …; Recombinant Scp1, phosphopeptide, malachite green phosphate absorbance; inhibition, % at 20 µM; 340,000 tested, 0.88% active;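 active = inhibition above about 50% at 20 µM, limit read from the data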;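 note: plate controls were DMSO wells with enzyme for no effect and wells lacking enzyme for full effect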
Target sequence (Q9GZU7 76-261 limits assumed): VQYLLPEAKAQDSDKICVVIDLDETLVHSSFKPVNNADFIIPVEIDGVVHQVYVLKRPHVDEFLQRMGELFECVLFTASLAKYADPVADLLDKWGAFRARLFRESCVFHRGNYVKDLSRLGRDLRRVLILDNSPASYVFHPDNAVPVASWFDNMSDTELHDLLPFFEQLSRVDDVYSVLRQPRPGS
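Test system – truncated SCP-1 phosphatase (76-261aa) · Reagent – Phosphorylated 17-residue peptide substrate · Incubation – 45 min room-temperature reaction, 5 min colour, 30 min stabiliser · Detection – colorimetric phosphate reagent with accelerator and stabiliser, absorbance at 630 nm · Measure – % inhibition at 20 µM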
Rpn11 inh conf: Rpn11 (PSMD14) deubiquitinase inhibitors, confirmation, biochemical, fluorescence polarization, single concentration; shares compounds with Rpn11 block; purified human 26S proteasome, Ub4-pepOG fluorescence polarization; proteasome pretreated with epoxomicin; inhibition, % at 20 µM; 1,900 tested, 29% active
MMP-2 inh: MMP-2 enzyme inhibition, confirmation, counter-screen for RPN11 inhibitor project, biochemical, fluorescence, single concentration | shares compounds with Rpn11 block | recombinant MMP-2, FRET peptide cleavage fluorescence | inhibition, % at 20 µM | 1,900 tested, 4% active | AID 602330, 2012;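 note: human MMP-2 activated beforehand with APMA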
Thrombin inh: bovine thrombin protease inhibition, confirmation, counter-screen for Rpn11 inhibitor project, biochemical, fluorescence polarization, single concentration; bovine thrombin cleavage of Ub4-pepOG; shares compounds with Rpn11 block; inhibition, % at 20 µM; 1,900 tested, 13% active;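 active = mean inhibition at least 40% at 20 µM, or signal 3 deviations below plate average, so some actives read negative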;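 note: plate controls were thrombin with DMSO for no effect and buffer wells lacking thrombin for full effect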
The depositor's hits bear a star; x = not tested or not shown. Rows were chosen to be rich in hits. Some 2% of all compounds tested hit in one or more screens of this group. Cut-off read from the data, not from the text of the source, unless noted: active = inhibition above about 40%; inactive = the rest.

SMILES	LMPTP block	STEP inh	DNMT1 inh	Rpn11 block	Scp1 inh	Rpn11 inh conf	MMP-2 inh	Thrombin inh
O=C(Nc1cccnc1)c1cccc(-c2cc3ccccc3oc2=O)c1	39	7	12	134*	9	115*	14	15
COc1ccc(CNC(=O)C[C@H]2C[C@H](C(=O)N3CCCCC3)[C@@]3(CCc4ccccc4)c4[nH]c5cc(-c6ccco6)ccc5c4CCN3C2=O)cc1OC	4	4	-20	56*	1	3	-2	-5
COC(=O)c1cc2c(=O)c3ccccc3oc2nc1/C=C/N(C)C	5	0	1	44*	-15	30	-39	10
COc1cc(C(=O)N2C[C@H]3CON(C)[C@H]3C[C@H]2c2ccc(N3CCCCC3)cc2)cc(OC)c1OC	-2	-7	-6	37	x	x	x	x
Cc1sc2nc(CSc3ccc([N+](=O)[O-])c(C(F)(F)F)c3)[nH]c(=O)c2c1C	-1	-1	10	41*	3	20	-40	-13
Cc1ccc(F)c(S(=O)(=O)NC(=O)C2(C)CCN2C(=O)CC2CCCCC2)c1 (stereo unspecified)	-2	-4	3	-2	x	x	x	x
C1CCc2c(c(N3CCOCC3)nc3sc4c(N5CCOCC5)nnnc4c23)C1	-2	-3	1	0	-9	x	x	x
Cc1ccc(CSc2cc(C)[nH]c(=O)n2)cc1	-1	1	38	64*	20	28	-2	19
Cn1ccc2cc(NC(=O)Nc3cccnc3)ccc21	9	1	-19	66*	4	8	-21	-2
CCc1cccc(NC(=O)CCc2nc3sc4c(c3c(=O)[nH]2)CCCC4)c1	3	7	24	47*	32	37	-27	45*
O=c1[nH]c2ccc(Cl)cc2c(-c2ccccc2)c1SC(=S)N1CCOCC1	1	7	-28	42*	-2	7	1	-14
CCOc1ccc(C(=O)CCC(=O)N2CCC(C(=O)OC)CC2)cc1	0	-1	2	48*	2	37	5	21
Cc1ccc(C(=O)N/N=C/c2ccc(-c3ccccc3[N+](=O)[O-])o2)cn1	0	4	-23	-14	-7	x	x	x
N#CCCC(CCC#N)C1=NCCc2ccccc21	0	0	0	6	-7	x	x	x
CCC1([N+](=O)[O-])COC(c2ccc(OC)cc2)OC1 (stereo unspecified)	1	-1	-8	0	2	x	x	x
O=C(O)c1ccc(-c2ccccc2)[nH]c1=O	27	0	1	-6	-11	x	x	x
COC1=C/C(=C/c2c(N)n3nc(CC(=O)N4CCCCC4)sc3nc2=O)C=CC1=O	1	-1	3	51*	9	39	4	52*
COc1cccc(/C=N/NC(=O)CSc2cccc3cccnc23)c1	1	0	10	38*	-3	-16	2	-17
Cc1cc(C)cc(-n2cccc2/C=C2/C(=N)N3C(=NC2=O)SN=C3S(C)(=O)=O)c1	3	-1	2	51*	33	53*	-7	-25
COc1ccc(Nc2ccccc2N)cc1	7	-2	-6	52*	5	26	-2	17
Cc1ccccc1NCC(=O)N=Nc1c(O)[nH]c2ccc([N+](=O)[O-])cc12	0	4	-6	-2	1	x	x	x
COCCn1c(SCc2nc3sc(C(=O)OC)c(C)c3c(=O)[nH]2)nc2ccccc21	2	-2	-1	50*	-1	20	-45	19
Cc1cnc(Sc2ncccc2[N+](=O)[O-])nc1	-2	1	1	6	-4	x	x	x
COC(=O)/C(C(C)=O)=C(\C=C\N(C)C)N(C)C	-1	1	2	6	-4	x	x	x
COc1ccc(-n2c(SCC(=O)Nc3ccc(NC(C)=O)cc3)nc3ccccc3c2=O)cc1	-1	2	-8	-1	-4	x	x	x
SMILES	LMPTP block	STEP inh	DNMT1 inh	Rpn11 block	Scp1 inh	Rpn11 inh conf	MMP-2 inh	Thrombin inh
C[C@H](CO)N1C[C@H](C)[C@H](CN(C)S(=O)(=O)c2cccs2)OCc2cnnn2CCCC1=O	-4	-1	0	-7	x	x	x	x
COc1cccc(C#CC2=CC(=O)C[C@H](c3ccc(F)cc3)C2)c1	4	6	32	-1	x	x	x	x
C[C@]12c3[nH]c4cc(-c5ccco5)ccc4c3CCN1C(=O)[C@@H](CC(=O)NCC13CC4CC(CC(C4)C1)C3)C[C@@H]2C(=O)N1CCCCC1	5	1	-24	39*	4	-6	5	-10
O=C(Nc1ccc(S(=O)(=O)Nc2nccs2)cc1)c1ccc(N2C(=O)c3ccccc3C2=O)cc1	2	-3	8	68*	-6	91*	-29	46*
C[C@]12CCC[C@H](O1)c1c(cc3c(c1O)C(=O)c1c(O)cc(O)cc1C3=O)O2	3	-21	-19	52*	-10	47*	-14	-10
CCOc1ccc(/C=N/NC(=O)c2nnn(-c3nonc3N)c2COc2ccc(F)cc2)cc1	43	-1	11	17	-4	x	x	x
CNC(=O)C[C@@H]1C(=O)N(CCc2ccccc2)CC1(C)C	-1	6	3	4	x	x	x	x
Cc1cccc(CNC(=O)C2CCC(=O)N(C3CCCCCC3)C2)c1 (stereo unspecified)	-1	2	-1	-4	1	x	x	x
CNc1ccccc1	0	3	-2	8	-6	x	x	x
C=C(C)CSc1nc2sc3c(c2c(=O)n1C1CCCCC1)CCN(C)C3	1	-2	30	60*	-4	18	-22	6
